Activity, Kb and Tm data for two compounds are collected here from ChEMBL document CHEMBL2203253, “An ecofriendly synthesis and DNA binding interaction study of some pyrazolo [1,5-a]pyrimidines derivatives” (Bioorg Med Chem Lett, 2012).

What all share (assay type): nucleic-acid assay
Details in all cases: Bos taurus

In test [1] the test system is Nucleic Acid. The experiment in a line: Binding affinity to calf thymus DNA assessed as bathochromic shift at 30 uM by UV-visible absorption spectroscopy. In a few lines:
(§1)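 CT-DNA checked for purity by A260/A280; concentration per nucleotide from extinction coefficient at 260 nm (6600 M-1 cm-1). Compound held constant at 30 μM in 50% DMSO/phosphate buffer, pH 7.2 (5 mM in one passage, 0.2 M in another). DNA titrated from 0 to 100 μM, spectra recorded after each addition once equilibrated.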

For test [2], the system named is Nucleic Acid. Put plainly: Binding affinity to calf thymus DNA assessed as intrinsic binding constant by UV-visible absorption spectroscopy. The method in brief:
as §1

Test [3] concerns Nucleic Acid. The experiment in a line: Binding affinity to calf thymus DNA assessed as increase in viscosity of short, rod-like DNA at compound to DNA ratio of 0.2 to 1.4 by viscometer. The method in brief:
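Viscometer titration of CT-DNA solution (496.2 μmol/L) in phosphate buffer pH 7.2 with increasing compound concentrations. Flow time measured at 25 °C in an Ostwald viscometer, with the same method for each compound.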

Test [4] deals with Nucleic Acid. Put plainly: Binding affinity to calf thymus DNA assessed as melting temperature at 5 to 10 uM by thermal denaturation analysis. The method in brief: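 Thermal melting of CT-DNA (50 μM) in phosphate buffer pH 7.2, with and without compound (5–10 μM). Absorbance at 260 nm followed across temperatures. Tm taken as the point of 50% strand separation, with curve width from the 10–90% absorbance rise.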

The test system of test [5] is Nucleic Acid. The experiment in a line: Binding affinity to calf thymus DNA assessed as hypochromicity at 30 uM by UV-visible absorption spectroscopy. The method in brief:
as §1

The source made the active and inactive calls. The calls are words filed in the database; no cut-off is given here.

What is called Tm is the temperature at the midpoint of the melting transition. With `CCCCc1nc(Cl)c([C@@H]2[C@H]3C(C)=NN(c4ccccc4)C3=Nc3c(/N=N/c4ccc(Cl)cc4)c(N)nn32)[nH]1`, the result in the test on Nucleic Acid [1], in the test with Nucleic Acid [3] and with Nucleic Acid [5] was Active. For the same compound, the Kb with Nucleic Acid [2] was 5.7 ×10⁵ /M. In the test with Nucleic Acid [4], the Tm is 82 °C.
In the case of `CCCCc1nc(Cl)c(/C=C2/C(=O)N(c3ccccc3)N=C2C)[nH]1`, the result in the test with Nucleic Acid [1], in the test on Nucleic Acid [3] and with Nucleic Acid [5] was Active. Further, in the test with Nucleic Acid [2], the Kb was determined as 5.21 ×10⁵ /M. Further, in the test with Nucleic Acid [4], the Tm turned out to be 80 °C.
